Results taken from ChEMBL document CHEMBL4387777, “Bis(benzoyl) phosphate inactivators of beta-lactamase C from Mtb” (Bioorg Med Chem Lett, 2019).

Columns and labels:
[1] = Stability of the compound in pH 7.4 PIPES buffer assessed as compound hydrolysis at 5 to 10 mg by 31p-NMR analysis; type: physicochemical
[2] = system: Mycobacterium tuberculosis; assay: Inhibition of Mycobacterium tuberculosis BlaC expressed in Escherichia coli at 100 uM using nitrocefin as substrate measured at 2 mins interval for 10 mins relative to control
Procedure, shortened: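 Purified BlaC was screened against each compound at a single concentration of 100 µM, and percent inhibition was read. Each % inhibition value comes from n ≥ 4 determinations and is reported with its standard deviation.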

[3] = system: Mycobacterium tuberculosis; assay: Time-dependent inhibition of Mycobacterium tuberculosis BlaC expressed in Escherichia coli assessed as inactivation rate constant using nitrocefin as substrate

Structure (SMILES) | Stability [1] | inhibition [2] [%] | K [3] [min⁻¹]
Cc1ccc(C(=O)OP(=O)(O)OC(=O)c2ccc(C)cc2)cc1 | Stable | 41.2 | –
O=C(OP(=O)(O)OC(=O)c1ccccc1)c1ccccc1 | Stable | 52.3 | 0.324
N#Cc1ccc(C(=O)OP(=O)(O)OC(=O)c2ccc(C#N)cc2)cc1 | Unstable | – | –
O=C(OP(=O)(O)OC(=O)c1ccc(Cl)cc1)c1ccc(Cl)cc1 | Stable | 24.8 | –
O=C(OP(=O)(O)OC(=O)c1ccc(Cl)c(Cl)c1)c1ccc(Cl)c(Cl)c1 | Stable | 20.2 | –
O=C(OP(=O)(O)OC(=O)c1ccc(-c2ccccc2)cc1)c1ccc(-c2ccccc2)cc1 | Stable | 0 | –
O=C(OP(=O)(O)OC(=O)c1ccc(C(F)(F)F)cc1)c1ccc(C(F)(F)F)cc1 | Stable | 42.5 | –
COc1ccc(C(=O)OP(=O)(O)OC(=O)c2ccc(OC)cc2)cc1 | Stable | 65.5 | 0.212
O=C(OP(=O)(O)OC(=O)c1ccc([N+](=O)[O-])cc1)c1ccc([N+](=O)[O-])cc1 | Unstable | – | –
O=C(OP(=O)(O)OC(=O)c1ccc(F)cc1)c1ccc(F)cc1 | Stable | 84.3 | 0.45
